Test results as given in ChEMBL document CHEMBL5032512, “A Photohormone for Light-Dependent Control of PPARα in Live Cells” (J Med Chem, 2021).

Experiments:
Format in all cases: cell-based
[1] = target: T1, Peroxisome proliferator-activated receptor delta (Homo sapiens) (UniProt Q03181); experiment: Agonist activity at Gal4-fused human PPARdelta LBD transfected in HEK293T cells assessed as maximal relative activation incubated for 14 to 16 hrs by dual-Glo luciferase assay relative to L165,041; conditions: time 14-16 hrs
T1 sequence (whole entry): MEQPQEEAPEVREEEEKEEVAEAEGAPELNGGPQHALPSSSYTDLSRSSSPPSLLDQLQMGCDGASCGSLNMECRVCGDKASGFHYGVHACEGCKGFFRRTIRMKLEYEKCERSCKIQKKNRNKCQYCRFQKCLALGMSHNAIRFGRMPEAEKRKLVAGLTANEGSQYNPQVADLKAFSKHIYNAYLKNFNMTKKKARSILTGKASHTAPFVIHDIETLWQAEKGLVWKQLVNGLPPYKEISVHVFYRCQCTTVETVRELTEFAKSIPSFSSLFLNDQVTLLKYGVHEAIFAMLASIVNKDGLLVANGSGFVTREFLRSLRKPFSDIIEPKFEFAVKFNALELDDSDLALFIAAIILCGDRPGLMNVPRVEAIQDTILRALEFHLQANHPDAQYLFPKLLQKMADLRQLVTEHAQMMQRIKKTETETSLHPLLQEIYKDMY
Outline: (§1)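 HEK293T cells transiently transfected with pFR-Luc, pRL-SV40 and Gal4 fusion of human PPAR hinge region plus LBD. Compound added 5 h later in Opti-MEM with 0.1% DMSO, then left overnight (14−16 h). Dual-Glo firefly/Renilla luciferase read, giving RLU. Fold activation is taken against the DMSO control. Max relative activation is set against 1 μM GW7647 (α) or L165,041 (δ). EC50 from a four-parameter fit. Duplicates, ≥3 independent runs.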

[2] = target: T2, Peroxisome proliferator-activated receptor delta (Homo sapiens, UniProt Q03181); experiment: Agonist activity at Gal4-fused human PPARdelta LBD transfected in HEK293T cells assessed as transcriptional activation incubated for 14 to 16 hrs by dual-Glo luciferase assay; outline: as §1
T2 sequence (Q03181 whole entry): T1 sequence (whole entry)

[3] = target: T3, Peroxisome proliferator-activated receptor alpha (Homo sapiens) (UniProt Q07869); experiment: Agonist activity at Gal4-fused human PPARalpha LBD transfected in HEK293T cells assessed as maximal relative activation incubated for 14 to 16 hrs by dual-Glo luciferase assay relative to GW7647; conditions: time 14-16 hrs; outline: as §1
T3 sequence (whole entry): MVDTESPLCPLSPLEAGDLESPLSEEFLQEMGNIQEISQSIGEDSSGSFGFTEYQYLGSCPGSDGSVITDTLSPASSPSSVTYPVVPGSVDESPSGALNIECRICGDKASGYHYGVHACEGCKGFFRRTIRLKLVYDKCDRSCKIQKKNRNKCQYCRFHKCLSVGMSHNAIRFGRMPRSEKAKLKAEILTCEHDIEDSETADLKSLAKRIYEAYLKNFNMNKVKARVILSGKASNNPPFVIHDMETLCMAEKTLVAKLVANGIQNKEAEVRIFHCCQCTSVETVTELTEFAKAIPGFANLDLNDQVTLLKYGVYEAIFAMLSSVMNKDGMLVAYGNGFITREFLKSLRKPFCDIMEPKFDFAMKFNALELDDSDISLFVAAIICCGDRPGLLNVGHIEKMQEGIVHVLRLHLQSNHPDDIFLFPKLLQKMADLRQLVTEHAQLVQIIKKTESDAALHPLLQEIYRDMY

[4] = target: T4, Peroxisome proliferator-activated receptor gamma (Homo sapiens, UniProt P37231); experiment: Agonist activity at Gal4-fused human PPARgamma LBD transfected in HEK293T cells assessed as transcriptional activation incubated for 14 to 16 hrs by dual-Glo luciferase assay
T4 sequence (P37231 whole entry): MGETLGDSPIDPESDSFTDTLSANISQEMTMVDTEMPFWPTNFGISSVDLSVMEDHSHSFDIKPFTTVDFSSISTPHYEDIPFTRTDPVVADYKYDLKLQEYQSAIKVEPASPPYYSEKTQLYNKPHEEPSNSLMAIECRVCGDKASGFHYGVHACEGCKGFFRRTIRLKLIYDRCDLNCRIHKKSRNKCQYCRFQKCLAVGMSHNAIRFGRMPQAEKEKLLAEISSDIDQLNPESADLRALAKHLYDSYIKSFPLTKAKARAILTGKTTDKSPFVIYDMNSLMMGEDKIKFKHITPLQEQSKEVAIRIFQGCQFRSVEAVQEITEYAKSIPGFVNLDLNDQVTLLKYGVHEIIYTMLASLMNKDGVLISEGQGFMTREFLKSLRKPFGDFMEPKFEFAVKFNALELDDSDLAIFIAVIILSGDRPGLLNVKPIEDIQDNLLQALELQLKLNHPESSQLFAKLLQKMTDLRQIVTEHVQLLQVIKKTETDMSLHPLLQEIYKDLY

[5] = target: T5, Peroxisome proliferator-activated receptor alpha (Homo sapiens, UniProt Q07869); experiment: Agonist activity at Gal4-fused human PPARalpha LBD transfected in HEK293T cells assessed as transcriptional activation incubated for 14 to 16 hrs by dual-Glo luciferase assay; outline: as §1
T5 sequence (Q07869 whole entry): T3 sequence (whole entry)

[6] = system: HEK-293T; experiment: Cytotoxicity against HEK293T cells assessed as reduction in cell viability at >= 6 uM; conditions: human

Structure (SMILES): Cc1ccc(/N=N/c2ccc(OCCc3ccc(OC(C)(C)C(=O)O)cc3)cc2)cc1
- max activation [1]: 33%
- EC50 [2]: 1.42 µM
- max activation [3]: 24%
- EC50 [4]: > 10 µM
- EC50 [5]: 0.66 µM
- Activity [6]: Non-Toxic
